# From PubChem
# KCNK9 inh = blocks the human KCNK9 two-pore domain potassium channel; Q9NPC2; HEK293 KCNK9, FluxOR thallium flux fluorescence; stronger effect = lower value; B-score at 10 µM; actives 1.2% (n = 310,000); AID 488922;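 active = ratio B-score over 3 SD below the library mean, with starting fluorescence within 5 SD of its mean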;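 also: negative B-score means less thallium flux so channel inhibition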
# Target sequence (Q9NPC2 whole entry, looked up, the tested form may be a part): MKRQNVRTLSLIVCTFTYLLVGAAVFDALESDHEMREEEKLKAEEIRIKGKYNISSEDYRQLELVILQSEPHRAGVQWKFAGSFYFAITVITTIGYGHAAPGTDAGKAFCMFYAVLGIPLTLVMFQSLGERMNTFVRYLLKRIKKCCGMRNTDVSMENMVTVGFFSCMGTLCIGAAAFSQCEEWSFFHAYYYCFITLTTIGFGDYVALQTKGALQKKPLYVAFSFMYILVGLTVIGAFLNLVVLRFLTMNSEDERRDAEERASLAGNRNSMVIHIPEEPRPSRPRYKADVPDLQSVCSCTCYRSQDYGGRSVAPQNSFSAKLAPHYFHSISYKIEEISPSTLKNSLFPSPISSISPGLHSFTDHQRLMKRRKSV
# KCNQ1 block = inhibitors of human KCNQ1 potassium channel; P51787; CHO-K1 KCNQ1, FluxOR thallium flux fluorescence; stronger effect = higher value; B-score at 10 µM; actives 1.3% (n = 310,000); AID 2642;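 active = compounds whose thallium flux B-score, printed positive for inhibition, exceeds three library SD while starting fluorescence stays within three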;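 also: channel opened by potassium depolarization with thallium stimulus after 20 min compound exposure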
# KCNK3 inh = human KCNK3 channel inhibition, primary screen; O14649; CHO-KCNK3 thallium flux, FluxOR fluorescence; stronger effect = lower value; B-score at 10 µM; actives 0.84% (n = 340,000);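 active = B-score under library mean minus 4 SD, starting fluorescence ratio at most library mean plus 5 SD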;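 also: more negative B-score means stronger inhibition of thallium flux through KCNK3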
# Kir21 block = inhibitors of mouse Kir2.1 inward-rectifier potassium channel; HEK293-Kir2.1, FluxOR thallium flux fluorescence; stronger effect = lower value; B-score at 10 µM; actives 0.85% (n = 310,000); AID 1672;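 active = fluorescence ratio B-score at or below minus 3 SD of library scores, with starting-brightness B-score within 2 SD, cut at about -4.2 in these data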;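 also: channel flux triggered by added potassium and thallium sulfate stimulus; B-score of peak minus minimum fluorescence over baseline after thallium stimulus; more negative B-score means stronger Kir2.1 block with less thallium influx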
# KCNQ1 act = potentiates or activates the human KCNQ1 potassium channel | P51787 | CHO-K1 KCNQ1, thallium flux FluxOR fluorescence; stronger effect = higher value | B-score at 10 µM | actives 0.35% (n = 310,000);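 active = fluorescence ratio B-score, a plate-corrected score, at least three library SD, with initial intensity B-score within 5 SD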
#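 Doses: Single concentration per compound, DMSO matched to controls | Test system: KCNQ1-transfected CHO-K1 cells | Timing: 90 min dye loading and 20 min compound exposure, both at room temperature | Measured by: Kinetic FluxOR thallium fluorescence, 10-s 1-Hz baseline, 110-s post-stimulus read | Medium: Assay buffer with matched DMSO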
# hERG protect = hERG (human) protection from proarrhythmic block; Q12809; CHO-hERG, FluxOR thallium flux, dofetilide IC70 present; activation (rescue from dofetilide block), less the hit threshold, % at 10 µM; actives 0.51% (n = 310,000);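 active = activation above the mean of controls blocked by dofetilide plus 5 SD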;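 also: thallium influx through hERG after potassium depolarization seen as dye fluorescence rise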
# KCNQ1 block val = human KCNQ1 channel inhibition, validation assay; shares compounds with KCNQ1 block; KCNQ1 cell line, FluxOR thallium flux fluorescence; inhibition, % at 10 µM; actives 93% (n = 1,600);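 active = primary screen active, with duplicate mean exceeding buffer control mean plus 3 SD of buffer wells, cut at about 28% in these data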
# CHO KCNQ1 ctr = activity in parental CHO cells lacking KCNQ1. shares compounds with KCNQ1 block. parental CHO-K1, FluxOR thallium flux fluorescence ratio; stronger effect = lower value; zero means no signal rise above baseline. fluorescence ratio (Tl flux) at 10 µM. actives 21% (n = 1,600). AID 588366;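 active = mean of duplicate thallium-flux fluorescence ratios in parental host cells more than 5 SD below the buffer control mean, cut at about 0.38 in these data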;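 also: ratio is peak minus minimum fluorescence divided by baseline fluorescence; actives read low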
# KCNQ1 ephys val = human KCNQ1 inhibition validated by electrophysiology. KCNQ1-CHO cells, automated patch clamp current. calls only at 10 µM. actives 20% (n = 490). AID 624120. shares compounds with KCNQ1 block;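 active = KCNQ1 current drop exceeding 3 SD of negative control wells, seen in both duplicate runs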;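 also: steady state current during a 2 s step from -80 to +40 mV; negative values mean current inhibition and positive values mean potentiation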
# KCNQ2 spec = selectivity of KCNQ1 inhibitors: inhibition of rat KCNQ2 channel. shares compounds with KCNQ1 block. inhibition, % at 10 µM. KCNQ2 cells, FluxOR thallium flux fluorescence. actives 71% (n = 1,600);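 active = mean percent inhibition of the KCNQ2 thallium signal more than 5 SD above the buffer-only control wells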;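 also: KCNQ2 expressed in CHO cells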
# KCNQ1 KCNE1 spec = KCNQ1 inhibitor that also blocks human KCNQ1/KCNE1 channel | shares compounds with KCNQ1 block | KCNQ1/KCNE1 cells, FluxOR thallium flux fluorescence | inhibition, % at 10 µM | actives 77% (n = 1,600) | AID 652147;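 active = mean percent inhibition of duplicate wells above the buffer-only control mean plus 3 SD of those controls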
# Numbers stand for hits; i = inactive; nt = not tested or not shown; + = active, no number. The list is not random: actives were taken first. Their share in the collection is about 3.7%.
SMILES,KCNK9 inh,KCNQ1 block,KCNK3 inh,Kir21 block,KCNQ1 act,hERG protect,KCNQ1 block val,CHO KCNQ1 ctr,KCNQ1 ephys val,KCNQ2 spec,KCNQ1 KCNE1 spec
Cc1ccc(S(=O)(=O)c2cc3c(=O)n4ccccc4nc3n(CCc3ccccc3)c2=N)cc1,i,6,i,i,i,i,100.5,0.36,nt,118.0%,140.5%
OCCN1CCN(C(=S)NC2CCCC2)CC1,i,10,i,i,i,i,83.0,i,nt,i,110.0%
CN(C)CCN(C(=O)c1ccc2c(c1)CCCC2)c1nc2cc3c(cc2s1)OCCO3,i,11,i,i,i,i,105.5,0.352,nt,125.0%,121.0%
Cc1cc2nc3c(=O)[nH]c(=S)[nH]c3nc2cc1NC(=O)C(F)(F)F,-7.24,11,i,i,i,i,65.5,0.326,nt,i,151.0%
C(=C\c1ccccc1)/CN1CCN(c2ncnc3c2oc2ccccc23)CC1,i,7,-12.8,i,i,i,149.5,0.312,nt,135.0%,178.5%
Cc1ccc(C2(C)NC(=O)N(CC(=O)Nc3ccc(S(=O)(=O)Nc4nccs4)cc3)C2=O)cc1 (centres undefined),i,i,i,i,i,i,nt,nt,nt,nt,nt
O=C(COc1ccccc1C(=O)NCC1CCCO1)Nc1ccc(Br)cc1 (centres undefined),i,i,i,i,i,i,nt,nt,nt,nt,nt
Nc1nc(C(F)(F)F)cc(=O)n1N,i,i,i,i,i,i,nt,nt,nt,nt,nt
Cc1cccc(NS(=O)(=O)c2ccc(C3CCCCC3)cc2)c1,i,7,i,i,i,i,i,i,nt,i,i
CN(C1CCCCC1)S(=O)(=O)c1ccc(NC(=O)c2ccc(Br)o2)cc1,-8,7,i,i,i,i,132,i,i,115%,193%
O=C(COC(=O)c1ccc2c(c1)C(=O)N(CCc1ccccc1)C2=O)Nc1ccc(OC(F)F)cc1,i,i,i,i,i,i,nt,nt,nt,nt,nt
Cc1ccc(C(=O)CSc2nc3ccccc3c(=O)n2-c2ccccc2)s1,i,i,i,i,i,i,nt,nt,nt,nt,nt
CCCc1nn(-c2ccccc2)c2c1C(c1cccs1)C(C#N)=C(N)O2 (centres undefined),i,7,i,i,i,i,i,i,nt,i,i
CCN(CC)CCN(C(=O)c1ccc2c(c1)OCCO2)c1nc2cc3c(cc2s1)OCO3,i,7,i,i,i,i,50,i,nt,81%,84%
Cc1ccc(N2CCN(C(=S)c3ccc(-c4ccccc4[N+](=O)[O-])o3)CC2)cc1,i,i,i,i,i,i,nt,nt,nt,nt,nt
Cc1cccc2c1Sc1ccc(Cl)cc1CC2N1CCNCC1 (centres undefined),i,9,-11.9,i,i,i,123.0,0.303,nt,116.3%,166.5%
Cc1ccccc1S(=O)(=O)Nc1nc2ccccc2nc1N1CCc2ccccc2C1,i,7,i,i,i,i,84.5,i,nt,92.3%,121.5%
S=C(Nc1cccc(Cl)c1)NC1CCCCC1,i,8,i,i,i,i,49.5,i,nt,59.7%,61.5%
Cc1ccc(C(=O)C[n+]2ccc3ccccc3c2)cc1,i,i,i,i,i,i,nt,nt,nt,nt,nt
CC(=O)Nc1ccc(NC(=O)C(C)OC(=O)c2c(NC(C)=O)sc(C)c2C)cc1 (centres undefined),nt,nt,i,nt,nt,nt,nt,nt,nt,nt,nt
CCNc1oc(/C=C/c2ccc(OCC)cc2)nc1C#N,i,i,i,i,i,i,nt,nt,nt,nt,nt
O=C(Nc1ccc2ccccc2c1)C(c1ccccc1)C1CCCC1 (centres undefined),-7.5,15,i,i,i,i,138,0.31,nt,123%,167%
Cc1ccc(N2C(=O)c3ccccc3C2Nc2ccc(S(=O)(=O)N3CCOCC3)cc2)nc1 (centres undefined),i,i,i,i,i,i,nt,nt,nt,nt,nt
